# Non-standard residues stand in square brackets, D forms with d. Residues, ends and D or L forms follow the SMILES beside them. ξ: configuration not given here. *: point of attachment. ξF = NC(Cc1ccccc1)C(=O)O; Boc = CC(C)(C)OC(=O)*; CF3 = FC(F)(F)*
# Columns and labels:
# Chymase = target: T1, Chymase (Homo sapiens, UniProt P23946); assay: Compound was evaluated for inhibitory activity against human heart chymase (HHC)
# T1 sequence (P23946 whole entry): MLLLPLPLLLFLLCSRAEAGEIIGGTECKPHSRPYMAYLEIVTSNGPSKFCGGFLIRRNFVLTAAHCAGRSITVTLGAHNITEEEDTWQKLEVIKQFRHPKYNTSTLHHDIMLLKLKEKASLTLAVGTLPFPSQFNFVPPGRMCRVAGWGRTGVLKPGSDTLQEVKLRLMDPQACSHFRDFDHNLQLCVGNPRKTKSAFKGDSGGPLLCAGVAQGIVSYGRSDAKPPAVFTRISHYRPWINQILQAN
# In short: (§1)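 Synthetic chromogenic substrate at 2.5 mM final in 20 mM Tris-HCl pH 7.5 with 2 M KCl. Five inhibitor concentrations were tested, with 10% DMSO in water as the control. The enzyme was added last. A405 minus A650 was read after 2 h at 37 °C. Residual activity was fitted by Easson–Stedman, and Ki = Ki'×Km/(Km+[S]). Mean ± SEM, n = 3 (some n = 2).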
# Chymotrypsinogen A = Chymotrypsinogen A (Bos taurus, UniProt P00766); assay: Compound was evaluated for inhibitory activity against Chymotrypsinogen; in short: as §1
# Bos taurus = organism: Bos taurus; assay: Selectivity ratio of Bovine chymotrypsin (BCT - Ki) to human heart chymase (HHC - Ki)
SMILES,Ki (Chymase) [µM],Ki (Chymotrypsinogen A) [µM],Ratio (Bos taurus)
CC(C)[C@H](NC(=O)OC(C)(C)C)C(=O)N1CCC[C@H]1C(=O)NC(Cc1ccccc1)C(=O)C(F)(F)C(=O)NCc1ccccc1 (mixture of isomers; form 2) [listing 1 of 2 here],0.0924,11.9,
CC(C)[C@H](NC(=O)OC(C)(C)C)C(=O)N1CCC[C@H]1C(=O)NC(Cc1ccccc1)C(=O)C(F)(F)C(=O)NCC(=O)O (stereo not given in full),0.0131,2.62,200
CC(C)[C@H](NC(=O)OC(C)(C)C)C(=O)N1CCC[C@H]1C(=O)NC(Cc1ccccc1)C(=O)C(F)(F)C(=O)Nc1ccccc1C(=O)O (stereo not given in full),3.62,> 100,> 28
CC(C)[C@H](NC(=O)OC(C)(C)C)C(=O)N1CCC[C@H]1C(=O)NC(Cc1ccccc1)C(=O)C(F)(F)C(=O)NCc1ccccc1 (mixture of isomers; form 1) [listing 1 of 2 here],0.0074,0.172,
CC(C)[C@H](NC(=O)OC(C)(C)C)C(=O)N1CCC[C@H]1C(=O)NC(Cc1ccccc1)C(=O)C(F)(F)C(=O)N1CCCC1C(=O)O (stereo not given in full),0.493,> 100,> 203
CC(C)[C@H](NC(=O)OC(C)(C)C)C(=O)N1CCC[C@H]1C(=O)NC(Cc1ccccc1)C(=O)C(F)(F)C(=O)N(C)Cc1ccccc1 (stereo not given in full),0.0701,7.55,108
CC(C)[C@H](NC(=O)OC(C)(C)C)C(=O)N1CCC[C@H]1C(=O)NC(Cc1ccccc1)C(=O)C(F)(F)C(=O)N[C@@H](Cc1ccccc1)C(=O)O (stereo not given in full),0.513,77.4,151
CC(C)[C@H](NC(=O)OC(C)(C)C)C(=O)N1CCC[C@H]1C(=O)NC(Cc1ccccc1)C(=O)C(F)(F)F (stereo partly drawn) (Boc-Val-Pro-[ξF]-CF3),0.0558,0.113,2
CC(C)[C@H](NC(=O)c1ccccc1)C(=O)N1CCC[C@H]1C(=O)NC(Cc1ccccc1)C(=O)C(F)(F)C(=O)Nc1cccc(C(=O)O)c1 (stereo not given in full),0.0031,0.275,88
CC(C)[C@H](NC(=O)OC(C)(C)C)C(=O)N1CCC[C@H]1C(=O)NC(Cc1ccccc1)C(=O)C(F)(F)C(=O)NC(C(=O)O)c1ccccc1 (stereo not given in full),1.04,> 100,> 96
CC(C)[C@H](NS(C)(=O)=O)C(=O)N1CCC[C@H]1C(=O)NC(Cc1ccccc1)C(=O)C(F)(F)C(=O)Nc1cccc(C(=O)O)c1 (stereo not given in full),0.0165,0.207,13
CNC(=O)C(F)(F)C(=O)C(Cc1ccccc1)NC(=O)[C@@H]1CCCN1C(=O)[C@@H](NC(=O)OC(C)(C)C)C(C)C (stereo not given in full),0.0287,1.07,37
CC(C)[C@H](NC(=O)OC(C)(C)C)C(=O)N1CCC[C@H]1C(=O)NC(Cc1ccccc1)C(=O)C(F)(F)C(=O)NCC(=O)OCc1ccccc1 (stereo not given in full),0.0125,0.316,25
CC(C)[C@H](NC(=O)OC(C)(C)C)C(=O)N1CCC[C@H]1C(=O)NC(Cc1ccccc1)C(=O)C(F)(F)C(=O)NCCC(=O)O (stereo not given in full),0.0364,2.3,63
CC(NC(=O)C(F)(F)C(=O)C(Cc1ccccc1)NC(=O)[C@@H]1CCCN1C(=O)[C@@H](NC(=O)OC(C)(C)C)C(C)C)C(=O)O (stereo not given in full),0.0656,54.9,837
CC(C)[C@H](NS(=O)(=O)c1ccccc1)C(=O)N1CCC[C@H]1C(=O)NC(Cc1ccccc1)C(=O)C(F)(F)C(=O)Nc1cccc(C(=O)O)c1 (stereo not given in full),0.0063,0.554,88
CC(C)[C@H](NC(=O)OC(C)(C)C)C(=O)N1CCC[C@H]1C(=O)NC(Cc1ccccc1)C(=O)C(F)(F)C(=O)NC(CC(=O)O)C(=O)O (stereo not given in full),1.55,> 100,> 65
CC(C)[C@H](NC(=O)OC(C)(C)C)C(=O)N1CCC[C@H]1C(=O)NC(Cc1ccccc1)C(=O)C(F)(F)C(=O)NCCCC(=O)O (stereo not given in full),0.024,4.43,185
CC(C)[C@H](NC(=O)OC(C)(C)C)C(=O)N1CCC[C@H]1C(=O)NC(Cc1ccccc1)C(=O)C(F)(F)C(=O)NC(CCC(=O)O)C(=O)O (stereo not given in full),1.01,> 100,> 99
CC(C)[C@H](NC(=O)OC(C)(C)C)C(=O)N1CCC[C@H]1C(=O)NC(Cc1ccccc1)C(=O)C(F)(F)C(=O)Nc1ccc(C(=O)O)cc1 (stereo not given in full),0.0068,0.2,29
CC(C)[C@H](NC(=O)OC(C)(C)C)C(=O)N1CCC[C@H]1C(=O)NC(Cc1ccccc1)C(=O)C(F)(F)C(=O)NCc1ccccc1 (mixture of isomers; form 2) [listing 2 of 2 here],,,129
CC(C)[C@H](NC(=O)OC(C)(C)C)C(=O)N1CCC[C@H]1C(=O)NC(Cc1ccccc1)C(=O)C(F)(F)C(=O)Nc1cccc(C(=O)O)c1 (stereo not given in full),0.0056,0.364,
CC(C)[C@H](NC(=O)OC(C)(C)C)C(=O)N1CCC[C@H]1C(=O)NC(Cc1ccccc1)C(=O)C(F)(F)C(=O)Nc1ccccc1 (stereo not given in full),0.0163,0.07,4
CC(C)[C@H](NC(=O)OC(C)(C)C)C(=O)N1CCC[C@H]1C(=O)NC(Cc1ccccc1)C(=O)C(F)(F)C(=O)NCCc1ccccc1 (stereo not given in full),0.0183,2.04,111
CC(C)[C@H](NC(=O)OC(C)(C)C)C(=O)N1CCC[C@H]1C(=O)NC(Cc1ccccc1)C(=O)C(F)(F)C(=O)NCc1ccccc1 (mixture of isomers; form 1) [listing 2 of 2 here],,,23
CC(=O)N[C@H](C(=O)N1CCC[C@H]1C(=O)NC(Cc1ccccc1)C(=O)C(F)(F)C(=O)Nc1cccc(C(=O)O)c1)C(C)C (stereo not given in full),0.0071,0.011,2
COC(=O)CNC(=O)C(F)(F)C(=O)C(Cc1ccccc1)NC(=O)[C@@H]1CCCN1C(=O)[C@@H](NC(=O)OC(C)(C)C)C(C)C (stereo not given in full),0.0065,2.51,387
CC(C)[C@H](NC(=O)OC(C)(C)C)C(=O)N1CCC[C@H]1C(=O)NC(Cc1ccccc1)C(=O)C(F)(F)C(=O)NC(Cc1ccccc1)C(=O)O (stereo not given in full),0.0301,1.7,57
CC(C)[C@H](NC(=O)CCc1ccccc1)C(=O)N1CCC[C@H]1C(=O)NC(Cc1ccccc1)C(=O)C(F)(F)C(=O)Nc1cccc(C(=O)O)c1 (stereo not given in full),0.0013,0.019,15

# From ChEMBL document CHEMBL1130789, “Peptidyl human heart chymase inhibitors. 1. Synthesis and inhibitory activity of difluoromethylene ketone derivatives bearing P' binding subsites” (Bioorg Med Chem Lett, 1998)
